mABHD4 FP – ABHD4 (mouse) inhibition, primary FP screen | Q8VD66 | purified mABHD4, FP-Rh probe fluorescence polarization | inhibition, % at 8.92 µM | actives 0.54% (n = 370,000);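 active = inhibition exceeding the mean over every tested compound plus 3 SD, cut at about 30% in these data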
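Assay system: Wild-type mouse ABHD4 protein | Medium: HEPES pH 7.0 buffer, 150 mM NaCl, 0.01% Pluronic F-127 | Incubation: Enzyme–compound pre-incubation 45 min, then probe 60 min, both 25 °C | Technique: Fluorescence polarization with parallel and perpendicular emission, 525/598 nm | Evaluation: % inhibition of FP-Rh probe binding versus controls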
TDP2 inh – blocks human TDP2 phosphodiesterase activity; AID 720702; recombinant TDP2, T5PNP hydrolysis, p-nitrophenol absorbance 415 nm; inhibition, % at 12.8 µM; O95551; actives 0.34% (n = 370,000);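 active = inhibition above the mean of all tested compounds plus 3 SD, set per campaign, cut at about 25% in these data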
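test system = human TDP2 enzyme | input = TDP2 enzyme at 120 nM final | medium = 50 mM Tris-HCl pH 7.5 with Mg2+, KCl, DTT, BSA | also added = T5PNP substrate, 5 mM | times = 2 h at 37 °C | technique = epi absorbance | benchmarks = high control without enzyme, low control DMSO plus TDP2 | replication = each compound tested once, singlicate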
LEDGF integ inh – blocks HIV-1 LEDGF/p75-dependent DNA integration. TR-FRET IN-LEDGF/p75 DNA integration, Eu/Cy5. inhibition, % at 3.7 µM. actives 0.64% (n = 370,000);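 active = inhibition above the screen-wide mean plus 3 SD, cut at about 13% in these data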;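 also: signal is the Cy5 over europium emission ratio at 671 and 618 nm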
SIAE inh – human SIAE inhibition, primary screen. actives 0.69% (n = 370,000). Q9HAT2. SIAE FP-Rh probe binding, fluorescence polarization. inhibition, % at 9.66 µM;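 active = inhibition above a cutoff: mean of compounds within the control limits plus 3 SD of those, cut at about 17% in these data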
HTRA1 inh – HTRA1 (human) protease inhibition | Q92743 | recombinant HTRA1, FP-rhodamine activity-based probe, fluorescence polarization | inhibition, % at 5.96 µM | actives 0.5% (n = 340,000) | AID 504803; in the data active = inhibition above about 36%
Target sequence (Q92743 whole entry, looked up): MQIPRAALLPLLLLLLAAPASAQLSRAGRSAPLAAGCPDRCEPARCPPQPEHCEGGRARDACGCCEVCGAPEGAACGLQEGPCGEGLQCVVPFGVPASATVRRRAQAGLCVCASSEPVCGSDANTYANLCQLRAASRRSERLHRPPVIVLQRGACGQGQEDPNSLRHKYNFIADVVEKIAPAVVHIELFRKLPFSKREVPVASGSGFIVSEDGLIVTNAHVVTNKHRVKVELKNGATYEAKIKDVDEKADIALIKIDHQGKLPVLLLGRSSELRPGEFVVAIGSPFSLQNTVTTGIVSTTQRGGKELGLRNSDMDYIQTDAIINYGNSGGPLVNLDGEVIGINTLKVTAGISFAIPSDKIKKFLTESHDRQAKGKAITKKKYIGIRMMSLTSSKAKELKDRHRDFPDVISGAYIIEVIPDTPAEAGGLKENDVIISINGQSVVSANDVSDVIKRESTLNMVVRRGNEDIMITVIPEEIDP
TCR-CD3 inh – blocks the human TCR-CD3 interaction. inhibition, % at 9.4 µM. TAMRA-labeled TCR probe fluorescence, biochemical. AID 651800. actives 0.37% (n = 360,000); in the data active = inhibition above about 19%;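 also: recombinant mutant TCR 2C K166C tagged with TAMRA read by polarization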
IN multimer up – HIV-1 integrase multimerization activation, counter-screen | shares compounds with LEDGF integ inh | TR-FRET HIV-1 integrase multimerization, biochemical | activation, % at 7.7 µM | actives 17% (n = 2,000) | AID 1053131; in the data active = activation above about 8.9%
TRFRET interf – counter-screen for LEDGF/p75 integration inhibitors: TR-FRET optical interference; shares compounds with LEDGF integ inh; TR-FRET optical interference counterscreen, HIV-1 IN multimerization; inhibition, % at 7.7 µM; 2,000 tested, under 10 active;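 active = inhibition above the mean over all tested compounds plus 3 SD, which no compound reached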
IN-LEDGF confirm – LEDGF/p75-dependent HIV-1 integration inhibition, confirmation; actives 36% (n = 2,000); TR-FRET LEDGF/p75-dependent HIV-1 integration, biochemical; inhibition, % at 3.7 µM; shares compounds with LEDGF integ inh; in the data active = inhibition above about 14%
Of the large screens only hits and unclear results are named; the others gave an inactive call (follow-up assays come after a bar, where shown). This is a sample that favours compounds with a hit; in the whole collection about 2.2% have one here.

CC(C)COC(=O)N1CCCCC1c1cc(C(=O)NCc2ccccc2)no1 (configuration not stated)	none (no result: HTRA1 inh)
C#CCNC(=O)C[C@@H]1C[C@@]2(C(=O)OCC)CCCC=C2N(Cc2ccccc2)C1=O	LEDGF integ inh 19 (no result: HTRA1 inh) | IN multimer up inactive | TRFRET interf inactive | IN-LEDGF confirm inactive
CCOC(=O)C(=O)Cc1cccnn1	LEDGF integ inh 21.7 | IN multimer up inactive | TRFRET interf inactive | IN-LEDGF confirm 50.1
O=C(c1ccc(F)cc1Cl)N(Cc1ccccn1)CC1CCCO1 (configuration not stated)	none (no result: HTRA1 inh, TCR-CD3 inh)
CCCCN1CN2Cc3ccc(C)cc3C2CS1(=O)=O (configuration not stated)	none (no result: HTRA1 inh, TCR-CD3 inh)
Cc1[nH]n(-c2ccccc2)c(=O)c1C(c1cccc([N+](=O)[O-])c1)c1c(C)[nH]n(-c2ccccc2)c1=O	TDP2 inh 90, LEDGF integ inh 27 | IN multimer up inactive | TRFRET interf inactive | IN-LEDGF confirm inactive
Cc1c(Cl)cnc(NC(=O)COC(=O)/C=C/c2ccco2)c1Cl	none
COc1cc(OC)c(OC)cc1/C=N/Nc1nc2ccccc2[nH]1	none
O=C(NNC(=S)NCc1ccc(Cl)cc1)c1ccc(Br)o1	none
CCCCCCCCN1C(=O)[C@@H](CC(=O)NCc2ccc(OC)c(OC)c2)C[C@@]2(C(=O)OC)C1=C[C@H](C(C)(C)C)O[C@@H]2C	none (no result: HTRA1 inh)
N#Cc1c(SCC(=O)Nc2ccc(Cl)cc2Cl)sc2c(O)cc(=O)[nH]c12	none
CC1CCN(C(=O)COC(=O)c2ccc(Br)o2)CC1	LEDGF integ inh 22.0 | IN multimer up inactive | TRFRET interf inactive | IN-LEDGF confirm inactive
CCCCCCCCN1C(=O)[C@@H](CC(=O)NCC2CCCCC2)C[C@@]2(C(=O)OC)C1=C[C@H](C(C)C)O[C@@H]2C1CC1	none (no result: HTRA1 inh, TCR-CD3 inh)
COP(=O)(OC)C(=NNS(=O)(=O)c1ccc(C)cc1)c1ccccc1	LEDGF integ inh 27 | IN multimer up inactive | TRFRET interf inactive | IN-LEDGF confirm inactive
COC(=O)CSc1nnnn1-c1cccc2ccccc12	LEDGF integ inh 23 | IN multimer up inactive | TRFRET interf inactive | IN-LEDGF confirm inactive
CC(=O)Nc1ccc(-c2ccnc3c2CC(C(=O)Nc2cccc(N(C)C)c2)O3)cc1 (configuration not stated)	LEDGF integ inh 24.2 (no result: HTRA1 inh) | IN multimer up inactive | TRFRET interf inactive | IN-LEDGF confirm inactive
Cn1c(NCCc2ccccc2)cc(=O)n(C)c1=O	none
COC(=O)c1ccc(-c2ccc3c(c2)[C@]2(CCC[C@@H](OCc4ccccc4)[C@@H]2NC(=O)CCc2ccccc2)C(=O)N3Cc2ccccc2)cc1	none (no result: HTRA1 inh, TCR-CD3 inh)
Nc1nc2c(ncn2[C@@H]2O[C@H](C(=O)NCC(F)(F)F)[C@@H](O)[C@H]2O)c(=O)[nH]1	none (no result: HTRA1 inh)
O=C(CN1CCN(CC(=O)c2ccccc2)CC1)c1ccccc1	none
O=C(COC(=O)/C=C/c1ccco1)Nc1ncc(C(F)(F)F)cc1Cl	LEDGF integ inh 31.3 | IN multimer up inactive | TRFRET interf inactive | IN-LEDGF confirm 14.3
CCOC(=O)C(C)Sc1ccc2nnc(-c3ccc(F)cc3)n2n1 (configuration not stated)	LEDGF integ inh 15 | IN multimer up inactive | TRFRET interf inactive | IN-LEDGF confirm inactive
Oc1ccc(N=Nc2n[nH]c(-c3ccccc3)n2)cc1	none
O=C(C(=O)N1CCN(CCN2CCOCC2)CC1)c1ccccc1	none (no result: HTRA1 inh)
C=CCn1c(SCC(=O)c2ccc(O)c(O)c2)nnc1-c1cccnc1	LEDGF integ inh 16 | IN multimer up 45 | TRFRET interf inactive | IN-LEDGF confirm 60
C[C@@H](N)C(=O)Nc1ccc(Cl)cc1C(=O)c1ccc[nH]1	none (no result: HTRA1 inh, TCR-CD3 inh)
Cc1cccc2cc(CN(Cc3ccc(F)cc3)C(=O)N3CCOCC3)c(=O)[nH]c12	LEDGF integ inh 14 | IN multimer up inactive | TRFRET interf inactive | IN-LEDGF confirm inactive
c1ccc(-n2c(-c3ccncc3)nnc2-c2ccco2)cc1	LEDGF integ inh 67 | IN multimer up inactive | TRFRET interf inactive | IN-LEDGF confirm inactive
O=C(CC1CS(=O)(=O)CC1CC(=O)Oc1ccccc1F)Oc1ccccc1F (configuration not stated)	LEDGF integ inh 23.8 | IN multimer up inactive | TRFRET interf inactive | IN-LEDGF confirm inactive
Oc1cccc(/C=N/NC(=S)NCCN2CCOCC2)c1O	LEDGF integ inh 79 | IN multimer up inactive | TRFRET interf inactive | IN-LEDGF confirm inactive
Cn1c2ccccc2c2cc(/C=N/NC(=O)c3ccccc3F)ccc21	none
CN1C2=N[C@@H](c3cccc(C(F)(F)F)c3)CC(=O)N2/C(=C\c2ccccc2)[C@H]1c1ccccc1	LEDGF integ inh 16.3 (no result: HTRA1 inh, TCR-CD3 inh) | IN multimer up 19.7 | TRFRET interf inactive | IN-LEDGF confirm inactive
NC(=O)c1ccsc1NC(=O)c1ccc(S(=O)(=O)N2CCCC2)cc1	none
O=C(CN1CCN(S(=O)(=O)c2ccc(Cl)c(Cl)c2)CC1)N1CCCCC1	LEDGF integ inh 17.0 | IN multimer up inactive | TRFRET interf inactive | IN-LEDGF confirm inactive
CCn1c(SCC(=O)Nc2cc(C)on2)nnc1-c1ccc(S(=O)(=O)N2CCN(C)CC2)cc1	LEDGF integ inh 18 | IN multimer up inactive | TRFRET interf inactive | IN-LEDGF confirm inactive
COc1ccccc1Nc1ccc(C(=O)O)cc1[N+](=O)[O-]	none
COC(=O)[C@]12CCCCC=C1N(Cc1ccco1)C(=O)[C@H](CC(=O)NCC13CC4CC(CC(C4)C1)C3)C2	LEDGF integ inh 28 (no result: HTRA1 inh) | IN multimer up inactive | TRFRET interf inactive | IN-LEDGF confirm inactive
Cc1cc(C(=O)CN2c3cccc4cccc(c34)S2(=O)=O)c(C)n1C	LEDGF integ inh 20.1 | IN multimer up inactive | TRFRET interf inactive | IN-LEDGF confirm inactive
O=C(NCCc1ccc(OC(F)F)cc1)C1CC(=O)N(c2ccc3c(c2)OCCO3)C1 (configuration not stated)	none

Compound activity deposited in PubChem by The Scripps Research Institute Molecular Screening Center.
